Bioassay records as filed in PubChem BioAssay.
PPC-1+TRAIL kill: compounds killing PPC-1 cancer cells with TRAIL present (potentiator screen, no TRAIL-free arm); cell killing (% activity), % at 4 µM or 5 µM; 220,000 compounds, 0.41% hits; AID 1443; PPC-1 cells + TRAIL, ATPLite viability luminescence;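 active means cell killing above 50% in the first pass at 4 µM, then a duplicate retest at 5 µM averaging 50% or more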
FLuc inh counter: inhibits firefly luciferase, flagging false hits in luciferase inhibition screens; P08659; AID 1006; 200,000 compounds, 1.5% hits; inhibition, % at 10 µM; ATPLite firefly luciferase biochemical luminescence, 10 min;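 active means inhibition above about 50% when tested at 10 µM, limit read from the data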
Target sequence (P08659 whole entry, looked up): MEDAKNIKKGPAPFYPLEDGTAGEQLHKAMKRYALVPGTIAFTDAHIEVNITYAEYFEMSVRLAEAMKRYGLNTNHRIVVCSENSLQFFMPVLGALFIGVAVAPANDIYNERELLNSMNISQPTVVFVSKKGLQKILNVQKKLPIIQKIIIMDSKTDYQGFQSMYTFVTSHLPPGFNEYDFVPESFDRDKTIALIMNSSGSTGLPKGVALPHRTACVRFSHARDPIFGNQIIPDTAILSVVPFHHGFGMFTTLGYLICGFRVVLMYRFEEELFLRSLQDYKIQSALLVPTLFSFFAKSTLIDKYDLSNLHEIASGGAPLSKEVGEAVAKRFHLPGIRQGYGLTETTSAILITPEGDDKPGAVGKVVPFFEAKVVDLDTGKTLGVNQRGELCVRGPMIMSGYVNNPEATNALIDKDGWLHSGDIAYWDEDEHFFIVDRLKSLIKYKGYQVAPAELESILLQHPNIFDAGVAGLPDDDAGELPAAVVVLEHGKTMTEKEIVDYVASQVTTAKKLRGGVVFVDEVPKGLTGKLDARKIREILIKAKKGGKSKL
FLuc act counter: affects firefly luciferase, flagging false hits in luciferase stimulation screens | P08659 | ATPlite luciferase biochemical, luminescence, 10 min; 0 = ATP-free wells, 1 = DMSO control | activation factor at 10 µM | 200,000 tested, under 10 active | AID 1027;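 active means luciferase activation factor, scaled between plate controls, of at least 2 with compound at 10 µM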
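System: luciferase plus luciferin reagent, cell-free; medium: PBS as buffer for the ATP substrate; dosing: test compounds dosed from 2 mM stocks in 100% DMSO; timing: 10 min post-reagent at room temperature; measured by: luminescence measurement of luciferase light output; evaluation: luciferase activation, seen as luminescence increase over controls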
APP 5'UTR act: activates APP 5'UTR luciferase reporter; SH-SY5Y APP 5'UTR luciferase reporter, luminescence; zero percent = DMSO vehicle wells; activation, % at 2 µM; 190,000 compounds, 1% hits;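 active means activation above a set limit, based on mean plus 3 SD of controls, cut at about 140% in these data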
NF-kB expr up: raises NF-kB expression in human neuronal cells; NF-kB reporter expression; stronger effect = higher value; fold change at 12.5 µM; 190,000 compounds, 1.6% hits; in the data active means fold change above about 3.3
TRAIL sens C8: sensitizes caspase-8 expressing cells to TRAIL; NB7+C8 cells + TRAIL, ATPlite viability luminescence; inhibition (viability loss, TRAIL sensitization), % at 10 µM; 360,000 compounds, 1% hits; AID 624354;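 active means compounds causing at least 50% loss of cell viability in the single-dose screen, relative to plate controls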
PPC-1 tox: kills PPC-1 cells; shares compounds with PPC-1+TRAIL kill; 1,200 compounds, 50% hits; cytotoxicity, % at 5 µM; AID 1447; PPC-1 viability, ATPlite luminescence, overnight;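 active means reconfirmed compounds whose average cytotoxicity reaches 50% or more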
Large screens that a line does not name were inactive (follow-up assays come after a bar, where shown). An excerpt weighted towards active compounds, which were near 2.2% of everything screened.

CC1(C(=O)NS(=O)(=O)c2cccc(F)c2)CCN1C(=O)CC1CCCC1 (stereo unspecified)	none (no result: PPC-1+TRAIL kill, FLuc inh counter, FLuc act counter, APP 5'UTR act, NF-kB expr up)
Cc1cc(=O)[nH]c2ccc(S(=O)(=O)NCc3ccccc3)cc12	none (no result: PPC-1+TRAIL kill, FLuc inh counter, FLuc act counter, APP 5'UTR act, NF-kB expr up)
NS(=O)(=O)c1ccc(NC(=O)CSc2nnc(-c3ccc(O)cc3)o2)cc1	none (no result: PPC-1+TRAIL kill, FLuc inh counter, FLuc act counter, APP 5'UTR act, NF-kB expr up)
O=C(Nc1cccc(S(=O)(=O)C(F)F)c1)c1ccc(S(=O)(=O)N2CCOCC2)cc1	none | PPC-1 tox inactive
CCOC(=O)c1ccc(NC(=O)c2ccc3c(c2)C(=O)N(Cc2cccnc2)C3=O)cc1	none (no result: PPC-1+TRAIL kill, FLuc inh counter, FLuc act counter, APP 5'UTR act, NF-kB expr up)
Cc1nc(SCc2cccc(F)c2)c2oc3ccccc3c2n1	none (no result: FLuc inh counter, FLuc act counter, APP 5'UTR act, NF-kB expr up)
COc1ccc(C(=O)Nc2cccc(OC(=O)c3ccc(C)c(C)c3)c2)cc1	none | PPC-1 tox inactive
O=C(Nc1nccs1)c1cc2c(s1)CCCCC2	PPC-1+TRAIL kill 84, FLuc inh counter 94, TRAIL sens C8 90 | PPC-1 tox 78
Cc1ccc(-c2cc3c(N=O)c4ccccc4c-3n[nH]2)cc1	PPC-1+TRAIL kill 95, FLuc inh counter 94, TRAIL sens C8 93 | PPC-1 tox 94
CC(C)Sc1nnc(NC(=O)c2ccc3c(c2)OCO3)s1	none (no result: PPC-1+TRAIL kill, FLuc inh counter, FLuc act counter, APP 5'UTR act, NF-kB expr up)
CCC(=O)N(CCc1ccccc1)Cc1cc2cc(OC)ccc2[nH]c1=O	none (no result: FLuc inh counter, FLuc act counter, APP 5'UTR act, NF-kB expr up)
Cc1ccccc1NC(=O)c1ccc2c(c1)OCCO2	none | PPC-1 tox inactive
O=C(CCl)N=c1sccn1Cc1ccc(Cl)cc1Cl	PPC-1+TRAIL kill 98, TRAIL sens C8 97 | PPC-1 tox 96
Cc1ccc(-c2nn(-c3ccccc3)cc2/C=N/NC(=O)c2ccncc2)o1	APP 5'UTR act 158 | PPC-1 tox inactive
COc1ccccc1Nc1ccc(C(=O)NCc2cccs2)cn1	none
CCOC(=O)N1CCN(C(=O)c2nc3ccccc3s2)CC1	none | PPC-1 tox inactive
CC1CN(C(=O)CCC(=O)NCCCc2ccccc2)c2ccccc2O1 (stereo unspecified)	none (no result: PPC-1+TRAIL kill, FLuc inh counter, FLuc act counter, APP 5'UTR act, NF-kB expr up)
COc1ccccc1NC(=O)Nc1nnc(-c2ccco2)s1	none (no result: TRAIL sens C8)
COc1ccc(/C=C/C(=O)NC(=S)NNC(=O)Cc2cccs2)cc1	none | PPC-1 tox inactive
C=CCn1c(O)c(/C=C2\C=NN=C2c2ccccc2)sc1=S	none (no result: FLuc inh counter, FLuc act counter, APP 5'UTR act, NF-kB expr up)
O=C(Nc1ccc(F)cc1)c1nn(-c2ccccc2)c(=O)cc1Cl	none | PPC-1 tox inactive
CC(C)CC(=O)Nc1nnc(S(=O)(=O)N(C)Cc2ccco2)s1	none (no result: PPC-1+TRAIL kill, FLuc inh counter, FLuc act counter, APP 5'UTR act, NF-kB expr up)
O=C(CCl)N=c1sccn1Cc1cccc2ccccc12	PPC-1+TRAIL kill 97, TRAIL sens C8 95 | PPC-1 tox 98
COc1ccc(-c2n(Cc3ccccc3)c3ccccc3[n+]2Cc2ccccc2)cc1	none | PPC-1 tox inactive
Cn1c(CCNC(=O)c2ccco2)nc2cc(NC(=O)c3ccco3)ccc21	none
O=C(NC1CC1)c1cccc(Nc2ccc(-c3ccc4c(c3)OCCO4)nn2)c1	PPC-1+TRAIL kill 69, FLuc inh counter 83, TRAIL sens C8 72 | PPC-1 tox 66
O=C(CCl)N=c1sccn1Cc1ccccc1Cl	PPC-1+TRAIL kill 98, TRAIL sens C8 95 (no result: FLuc inh counter, FLuc act counter, APP 5'UTR act, NF-kB expr up) | PPC-1 tox 95
C[C@@H]1CCCCO[C@H](CN(C)C(=O)Nc2ccc(F)cc2)[C@@H](C)CN([C@H](C)CO)C(=O)c2cc(N(C)C)ccc2O1	none (no result: PPC-1+TRAIL kill, FLuc inh counter, FLuc act counter, APP 5'UTR act, NF-kB expr up)
O=C1/C(=C/c2ccc(N3CCOCC3)o2)SC(=Nc2ccccc2)N1CCc1c[nH]c2ccccc12	none | PPC-1 tox inactive
O=C(Nc1ccc(Cl)c(Cl)c1)c1ccncc1	none | PPC-1 tox inactive
N=c1cc(C2(O)CCCCC2)n2c(nc3ccccc32)s1	PPC-1+TRAIL kill 75, FLuc inh counter 94, APP 5'UTR act 185, NF-kB expr up 4.1, TRAIL sens C8 84 | PPC-1 tox 78
O=C(O)/C=C/c1ccc(S(=O)(=O)N2CCN(CCN3C(=O)C4C5C=CC(C5)C4C3=O)CC2)cc1 (stereo unspecified)	none (no result: FLuc inh counter, FLuc act counter, APP 5'UTR act, NF-kB expr up)
O=C(Nc1ccc2c(c1)OCCO2)c1cncc(Br)c1	FLuc inh counter 65, APP 5'UTR act 157, NF-kB expr up 4.9 | PPC-1 tox inactive
Cc1ccc(C(=O)NCCc2cccs2)cc1	PPC-1+TRAIL kill 69, FLuc inh counter 89, TRAIL sens C8 78 | PPC-1 tox 67
COC(=O)c1sccc1NC(=O)c1ccc2c(c1)OCO2	none | PPC-1 tox inactive
CCOC(=O)N=Nc1c2ccccc2c2nc3no[nH]c3nc12	PPC-1+TRAIL kill 83, TRAIL sens C8 96 | PPC-1 tox 81
CCCCCCOc1ccc(C(=O)O)cc1	none (no result: FLuc inh counter, FLuc act counter, APP 5'UTR act, NF-kB expr up)
